Laboratory results as given in article PMC3039817 (British Journal of Cancer, 2010).

What was measured:
FGFR3 = FGFR3 (Homo sapiens, UniProt P22607); assay: FGFR3 phosphorylation in RT112 cells; format: cell-based; conditions: 500 nM, 0–24 h
In short: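 RT112 cells were exposed to 500 nM test compound for 0–24 h and lysed in RIPAE buffer, cleared at 12 700 × g, 4 °C. FGFR3 was immunoprecipitated with an extracellular-domain antibody. Blots were probed with anti-phosphotyrosine (4G10), then stripped (Tris pH 7.5/urea, 55 °C, 30 min) and reprobed for FGFR3. Detection was by chemiluminescence.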

[1] = system: phospho-ERK in 94-10 cells; assay: FGF2-induced and constitutive ERK phosphorylation in 94-10 cells; format: cell-based, human; conditions: 500 nM, pretreated 1 h, FGF2 5 ng ml–1 + heparin 10 μg ml–1, 15 min
In short: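 94-10 cells (FGFR1-expressing) were pretreated 1 h with or without 500 nM test compound. They were then stimulated 15 min with heparin (10 μg ml–1) with or without FGF2 (5 ng ml–1). Lysis was in RIPAE buffer (Triton X-100, EDTA, SDS, deoxycholate, glycerol, protease inhibitors in PBS), cleared at 12 700 × g, 4 °C. Protein was measured by BCA, immunoblotted for phospho-ERK, reprobed for tubulin and detected by chemiluminescence.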

RT112 cells = assay: Cell cycle distribution by flow cytometry; format: cell-based, human; conditions: 500 nM, 24-h exposure
In short: (§1)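 Cells grown in standard medium at 37 °C, 5% CO2, then exposed to 500 nM test compound or DMSO for 24 h. Harvested cells were fixed overnight in 70% ethanol at 4 °C and rehydrated in PBS pH 7.4. They were then pelleted, stained with propidium iodide/RNase in the dark at 37 °C for 30 min, and analysed by flow cytometry. Three independent experiments; ANOVA.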

RT4 cells = assay: Cell cycle distribution by flow cytometry; format: cell-based, human; conditions: 500 nM, 24-h exposure
In short: as §1

MGH-U3 cells = assay: Cell cycle distribution by flow cytometry; format: cell-based, human; conditions: 500 nM, 24-h exposure
In short: as §1

97-7 cells = assay: Cell cycle distribution by flow cytometry; format: cell-based, human; conditions: 500 nM, 24-h exposure
In short: as §1

SW780 cells = assay: Cell cycle distribution by flow cytometry; format: cell-based, human; conditions: 500 nM, 24-h exposure
In short: as §1

[2] = Toxicity in treated xenograft-bearing animals; format: in vivo, Balb/c immunodeficient nude mice; conditions: nude mice, 20 mg kg–1 per day i.p.
In short: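 Male Balb/c nude mice aged 6–8 weeks carried flank trocar implants of ~2 mm3 MGH-U3, SW780 or RT112 tumour fragments. At mean 32 mm3, mice were randomised into groups of eight (untreated control or treated). Dosing was 20 mg kg−1 per day i.p. on days 0–3, plus days 6–9 for MGH-U3. Tumours were measured by caliper.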

FGFR3, sequence (P22607 397-758 limits assumed): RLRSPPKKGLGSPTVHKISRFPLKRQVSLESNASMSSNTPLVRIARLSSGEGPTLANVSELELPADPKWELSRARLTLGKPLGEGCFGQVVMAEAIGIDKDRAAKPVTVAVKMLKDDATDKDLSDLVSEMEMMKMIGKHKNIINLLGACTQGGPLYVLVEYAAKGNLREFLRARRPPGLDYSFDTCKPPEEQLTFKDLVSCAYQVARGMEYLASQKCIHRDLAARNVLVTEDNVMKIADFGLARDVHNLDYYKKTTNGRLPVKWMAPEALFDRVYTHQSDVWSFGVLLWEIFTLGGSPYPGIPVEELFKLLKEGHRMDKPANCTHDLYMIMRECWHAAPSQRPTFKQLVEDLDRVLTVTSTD

**Q.** Which “FGFR3 phosphorylation, time-course” value (FGFR3) does the source give for CCN(CC)CCCCNc1ncc2cc(-c3cc(OC)cc(OC)c3)c(NC(=O)NC(C)(C)C)nc2n1 [PD173074, 1-tert-butyl-3-[6-(3,5-dimethoxy-phenyl)-2-(4-diethylamino-butylamino)-pyrido[2,3-d]pyrimidin-7-yl]-urea] here?
**A.** The value was “rapid and sustained inactivation of FGFR3”.

**Q.** And the “FGF-induced and constitutive ERK phosphorylation” value [1]?
**A.** Its value is “block both FGF-induced and constitutive ERK phosphorylation”.

**Q.** And the cell cycle distribution (RT112 cells)?
**A.** The cell cycle distribution was “significant increase in the proportion of cells in G1”.

**Q.** What about the cell cycle distribution (RT4 cells) of the same compound?
**A.** Its cell cycle distribution is “significant increase in the proportion of cells in G1”.

**Q.** And the cell cycle distribution (MGH-U3 cells)?
**A.** Its cell cycle distribution is “significant increase in the proportion of cells in G1”.

**Q.** And the cell cycle distribution (97-7 cells)?
**A.** Its cell cycle distribution is “significant increase in the proportion of cells in G1”.

**Q.** And the cell cycle distribution (SW780 cells)?
**A.** Its cell cycle distribution is “no significant change in cell cycle distribution”.

**Q.** What about the “toxicity in treated animals” value [2] of the same compound?
**A.** The value was “No evidence of significant toxicity”.

**Q.** With CN1CCN(c2ccc3nc(-c4c(N)c5c(F)cccc5[nH]c4=O)[nH]c3c2)CC1 [TKI-258] as the compound, how does the cell cycle distribution (RT112 cells) read?
**A.** Its cell cycle distribution is “significant increase in the proportion of cells in G1”.

**Q.** What about the cell cycle distribution (RT4 cells) of the same compound?
**A.** Its cell cycle distribution is “significant increase in the proportion of cells in G1”.

**Q.** And the cell cycle distribution (MGH-U3 cells)?
**A.** Its cell cycle distribution is “significant increase in the proportion of cells in G1”.

**Q.** And the cell cycle distribution (97-7 cells)?
**A.** The cell cycle distribution was “significant increase in the proportion of cells in G1”.

**Q.** What about the cell cycle distribution (SW780 cells) of the same compound?
**A.** Its cell cycle distribution is “no significant change in cell cycle distribution”.
